# The source made the active and inactive calls. The rule behind the calls is not given here.
# Columns and labels:
# L1210 [1] = experiment: Tested for the T/C (survival time treated/survival time control x 100) after intraperitoneal administration of 50 mg/Kg in 10 E 5 L1210 cells on day 0; not active; assay type: functional; conditions: Mus musculus
# L1210 [2] = experiment: (§1) Antitumor activity against L1210 leukemia in BDF1 male mice at the dose of 10 mg/kg; assay type: functional, Mus musculus
# Summary of the method: (§2)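 L1210 leukemia, 10^5 cells inoculated ip into BDF1 male mice on day 0. Analogue given ip once daily on days 1-9; where stated, diallenylputrescine (PAO inhibitor) was co-given at 2.5 or 5.0 mg/kg. Mean survival time ± SD (n=5). %T/C = treated survival time/control survival time × 100.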
# L1210 [3] = experiment: (§3) Antitumor activity against L1210 leukemia in BDF1 male mice at the dose of 5 mg/kg when given with 5.0 mg/kg of diallenylputrescine; assay type: functional, Mus musculus; summary of the method: as §2
# L1210 [4] = experiment: (§4) Antitumor activity against L1210 leukemia in BDF1 male mice at the dose of 10 mg/kg when given with 5.0 mg/kg of diallenylputrescine; assay type: functional, Mus musculus; summary of the method: as §2
# L1210 [5] = experiment: (§5) Antitumor activity against L1210 leukemia in BDF1 male mice at the dose of 5 mg/kg; assay type: functional, Mus musculus; set-up: unit not given here
# Summary of the method: (§6)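 BDF1 male mice were inoculated ip with 10^5 L1210 cells on day 0. Agents were given ip once daily on days 1-9, alone or with diallenylputrescine at 2.5 or 5.0 mg/kg. Mean survival time was reported ± SD (n=5). %T/C = treated survival/control survival × 100.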
# L1210 [6] = experiment: as §4; assay type: functional, Mus musculus; summary of the method: as §6; remark: listed apart in the source
# L1210 [7] = experiment: as §5; assay type: functional, Mus musculus; summary of the method: as §2
# L1210 [8] = experiment: Tested for the T/C (survival time treated /survival time control x 100) after intraperitoneal administration of 5 mg/kg in 10 E 5 L1210 cells on day 0; assay type: functional, Mus musculus
# Summary of the method: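 Male BDF1 mice, in groups of six, were inoculated ip with 10^5 L1210 cells on day 0. Tetrahydrochloride salts were given at 5 mg/kg every 3 h (×4) on days 3-5. T/C = survival time treated/survival time control × 100.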
# L1210 [9] = experiment: as §1; assay type: functional, Mus musculus; summary of the method: as §6; remark: listed apart in the source
# L1210 [10] = experiment: as §3; assay type: functional, Mus musculus; summary of the method: as §6; remark: listed apart in the source
# L1210 [11] = experiment: (§7) Antitumor activity against L1210 leukemia in BDF1 male mice at the dose of 5 mg/kg when given with 2.5 mg/kg of diallenylputrescine; assay type: functional, Mus musculus; summary of the method: as §2
# L1210 [12] = experiment: as §7; assay type: functional, Mus musculus; summary of the method: as §6; remark: listed apart in the source
# [13] = Tested for in vitro half life period against polyamine oxidase after intraperitoneal administration; assay type: ADME; conditions: ip
# [14] = target: Peroxisomal N(1)-acetyl-spermine/spermidine oxidase (Mus musculus) (UniProt Q8C0L6); experiment: Tested for the in vivo inhibitory activity against polyamine oxidase in mice at a dose of 1 mg/kg; assay type: functional, organism-based; set-up: dose 1 mg/kg
# Summary of the method: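 Mice received drug ip 24 h before sacrifice. Liver homogenised and polyamine oxidase activity assayed. Protein by Bradford method with BSA standard.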
# L1210 [15] = experiment: Tested for the T/C (survival time treated /survival time control x 100) after intraperitoneal administration of 25 mg/kg in 10 E 5 L1210 cells on day 0; assay type: functional, Mus musculus
# L1210 [16] = experiment: Effect of 25 mg/kg spermidine coadministered with 25 mg/kg compound on the tumor cell concentration (L1210) of spermidine; assay type: functional, Mus musculus
# Summary of the method: (§8)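 BDF1 male mice bearing ip L1210 cells. Starting day 4, ip dosing with analogue, alone or with putrescine or spermidine, at the doses indicated. Killed 4 h after the final dose; tumour cells recovered by peritoneal lavage. Drug and polyamines quantified by HPLC, pmol/10^6 cells, mean of three determinations.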
# L1210 [17] = experiment: Effect of 25 mg/kg spermidine coadministered with 25 mg/kg compound on the tumor cell concentration (L1210) of spermine; assay type: functional, Mus musculus; summary of the method: as §8
# L1210 [18] = experiment: Effect of 25 mg/kg spermidine coadministered with 25 mg/kg compound on the tumor cell concentration (L1210) of compound; assay type: functional, Mus musculus; summary of the method: as §8
# L1210 [19] = experiment: Effect of 25 mg/kg spermidine coadministered with 25 mg/kg compound on the tumor cell concentration (L1210) of putrescine; assay type: functional, Mus musculus; summary of the method: as §8
# L1210 [20] = experiment: Effect of 25 mg/kg putrescine coadministered with 25 mg/kg compound on the tumor cell concentration (L1210) of spermine; assay type: functional, Mus musculus; summary of the method: as §8
# L1210 [21] = experiment: Effect of 25 mg/kg putrescine coadministered with 25 mg/kg compound on the tumor cell concentration (L1210) of spermidine; assay type: functional, Mus musculus; summary of the method: as §8
# L1210 [22] = experiment: Effect of 25 mg/kg putrescine coadministered with 25 mg/kg compound on the tumor cell concentration (L1210) of compound; assay type: functional, Mus musculus; summary of the method: as §8
# L1210 [23] = experiment: Effect of 25 mg/kg putrescine coadministered with 25 mg/kg compound on the tumor cell concentration (L1210) of putrescine; assay type: functional, Mus musculus; summary of the method: as §8
# L1210 [24] = experiment: Effect of 25 mg/kg putrescine or spermidine coadministered with 25 mg/kg compound on the tumor cell concentration (L1210) of compound; assay type: functional, Mus musculus; summary of the method: as §8
# L1210 [25] = experiment: Modulation of the antitumor activity against L1210 Leukemia at 25 mg/kg along with 25 mg/kg spermidine days 1-7, 1 dose / day; assay type: functional, Mus musculus
# L1210 [26] = experiment: Modulation of the antitumor activity against L1210 Leukemia at 25 mg/kg along with 25 mg/kg putrescine days 1-7, 1 dose / day; assay type: functional, Mus musculus
# L1210 [27] = experiment: Effect of 25 mg/kg putrescine or spermidine coadministered with 25 mg/kg compound on the tumor cell concentration (L1210) of putrescine; assay type: functional, Mus musculus; summary of the method: as §8
# L1210 [28] = experiment: Effect of 25 mg/kg putrescine or spermidine coadministered with 25 mg/kg compound on the tumor cell concentration (L1210) of spermine; assay type: functional, Mus musculus; summary of the method: as §8
# L1210 [29] = experiment: Modulation of the antitumor activity against L1210 Leukemia by 25 mg/kg ip days 1-7, 1 dose/day; assay type: functional, Mus musculus; conditions: route intraperitoneal
# L1210 [30] = experiment: Effect of 25 mg/kg putrescine or spermidine coadministered with 25 mg/kg compound on the tumor cell concentration (L1210) of spermidine; assay type: functional, Mus musculus; summary of the method: as §8
# Sequence of Peroxisomal N(1)-acetyl-spermine/spermidine oxidase (Mus musculus) (Q8C0L6 whole entry): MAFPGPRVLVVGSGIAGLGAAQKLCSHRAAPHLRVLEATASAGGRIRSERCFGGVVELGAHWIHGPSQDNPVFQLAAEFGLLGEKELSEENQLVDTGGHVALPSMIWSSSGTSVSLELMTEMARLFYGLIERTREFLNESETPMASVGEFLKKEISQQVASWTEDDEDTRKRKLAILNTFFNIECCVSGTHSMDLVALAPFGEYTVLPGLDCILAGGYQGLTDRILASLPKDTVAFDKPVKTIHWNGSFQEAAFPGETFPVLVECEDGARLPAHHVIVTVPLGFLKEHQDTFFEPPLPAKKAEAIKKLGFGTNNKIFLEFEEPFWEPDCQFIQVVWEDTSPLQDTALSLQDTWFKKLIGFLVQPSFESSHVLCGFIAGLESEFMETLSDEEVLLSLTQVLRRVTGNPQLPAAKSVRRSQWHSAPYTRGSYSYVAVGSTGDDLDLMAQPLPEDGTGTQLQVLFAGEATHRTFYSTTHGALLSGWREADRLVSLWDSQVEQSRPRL
smiles,measurement,setting,value
CN(C)CCCNCCCCCCCCNCCCN(C)C,T/C,L1210 [1],inactive
CCNCCCNCCCCCCCCNCCCN.Cl.Cl.Cl.Cl,T/C,L1210 [2],112%
same,T/C,L1210 [3],105%
same,T/C,L1210 [4],155%
same,Mean survival time,L1210 [5],7.6
same,Mean survival time,L1210 [6],12.4
same,T/C,L1210 [7],100%
same,T/C,L1210 [8],145%
same,Mean survival time,L1210 [9],9
same,Mean survival time,L1210 [10],8.4
NCCCCSCCCN,T/C,L1210 [1],inactive
CNCCCNCCCCCCCCNCCCNC.Cl.Cl.Cl.Cl,T/C,L1210 [2],172%
same,T/C,L1210 [3],157%
same,T/C,L1210 [4],317%
same,Mean survival time,L1210 [5],11.4
same,Mean survival time,L1210 [6],25.4
same,T/C,L1210 [7],142%
same,T/C,L1210 [8],206%
same,Mean survival time,L1210 [9],13.8
same,Mean survival time,L1210 [10],12.6
CCNCCCNCCCCCCCCNCCCNCC.Cl.Cl.Cl.Cl,T/C,L1210 [2],112%
same,T/C,L1210 [3],142%
same,T/C,L1210 [4],287%
same,Mean survival time,L1210 [5],9.8
same,Mean survival time,L1210 [6],23
same,T/C,L1210 [7],122%
same,T/C,L1210 [8],135%
same,Mean survival time,L1210 [9],9
same,Mean survival time,L1210 [10],11.4
NCCCNCCCOCCCNCCCN,T/C,L1210 [1],inactive
NCCCSCCCN,T/C,L1210 [1],inactive
CN(CCCN)CCCN,T/C,L1210 [1],inactive
CC(N)CCNCCCCCCCCNCCC(C)N.Cl.Cl.Cl.Cl (centres undefined),Mean survival time,L1210 [5],13.3
same,T/C,L1210 [11],376%
same,Mean survival time,L1210 [12],25.6
same,T/C,L1210 [7],195%
same,T/C,L1210 [8],206%
NCCCS(=O)(=O)CCCN,T/C,L1210 [1],inactive
C=C=CCNCCCNCCCCCCCCNCCCNCC=C=C.Cl.Cl.Cl.Cl,T50,[13],2 min
same,T/C,L1210 [1],inactive
same,PAO activity,[14],4.1 pM/min
NCCCCCCCCNCCCN,T/C,L1210 [1],inactive
CNCCCCCCCCNC,T/C,L1210 [1],inactive
c1ccc(CNCCCNCCCCCCCCNCCCNCc2ccccc2)cc1,T/C,L1210 [1],inactive
NCCCNCCCN [NORSPERMIDINE],T/C,L1210 [15],179%
NCCCCNCCCN.NCCCNCCCCCCCCNCCCN,Effect,L1210 [16],2174 pM (10e6*cells)-1
same,Effect,L1210 [17],817 pM (10e6*cells)-1
same,Effect,L1210 [18],114 pM (10e6*cells)-1
same,Effect,L1210 [19],51.7 pM (10e6*cells)-1
NCCCOCCCN,T/C,L1210 [1],inactive
NCCCCN.NCCCNCCCCCCCCNCCCN,Effect,L1210 [20],799 pM (10e6*cells)-1
same,Effect,L1210 [21],1060 pM (10e6*cells)-1
same,Effect,L1210 [22],520 pM (10e6*cells)-1
same,Effect,L1210 [23],120 pM (10e6*cells)-1
CCCNCCCNCCCCCCCCNCCCNCCC,T/C,L1210 [1],inactive
NCCCCCCCCN,T/C,L1210 [1],inactive
Cl.Cl.Cl.Cl.NCCCNCCCCCCCCNCCCN,Effect,L1210 [24],580 pM (10e6*cells)-1
same,Mean survival time,L1210 [25],8.3 days
same,Mean survival time,L1210 [26],15 days
same,Effect,L1210 [27],37.4 pM (10e6*cells)-1
same,Effect,L1210 [28],1110 pM (10e6*cells)-1
same,T/C,L1210 [8],350%
same,Mean survival time,L1210 [29],16.2 days
same,Effect,L1210 [30],1711 pM (10e6*cells)-1
NCCCCCCCN,T/C,L1210 [1],inactive
CNCCCNCCCNC,T/C,L1210 [1],inactive
C=C=CCNCCCCNCC=C=C,T50,[13],1 min
C=C=CCNCCCNCCCNCC=C=C,T50,[13],4 min
same,T/C,L1210 [1],inactive
same,PAO activity (pM min-1 mg-1),[14],1
CC(CCN)NCCCCCCCCNC(C)CCN (centres undefined),T/C,L1210 [1],inactive
CN(C)CCCNCCCN(C)C,T/C,L1210 [1],inactive
CCCCNCCCNCCCCCCCCNCCCNCCCC,T/C,L1210 [1],inactive
CN(CCCN)CCCCCCCCN(C)CCCN,T/C,L1210 [1],inactive

# — ChEMBL document CHEMBL1124761, “Polyamine analogues with antitumor activity” (J Med Chem, 1990)
